Data set [1] in a line: Cytotoxicity against human MCF10 cells assessed as cell viability at 33.3 uM after 72 hrs by cell titer glo assay. The format is cell-based. The note with it: read-out: Activity. In a few lines:
(§1)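 The highest concentration tested was 33.3 μM, in a series running down to 0.0152 μM. Results came from three independent experiments.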

Data set [2] relates to MDA-MB-231. The data set is described as follows: Cytotoxicity against human MDA-MB-231 cells assessed as cell viability at 33.3 uM after 72 hrs by cell titer glo assay. The format is functional. The note with it: MDA-MB-231, 72 h, read-out: Activity. In short, it runs like this:
as §1
For orientation: ATP-based viability assays read luminescence as a measure of living cells.

The subject of data set [3] is HeLa. The data set is described as follows: Cytotoxicity against human HeLa cells assessed as reduction in cell growth after 72 hrs by cell titer glo assay. The format is functional, cell-based.
The subject of data set [4] is MCF7. The data set is described as follows: Cytotoxicity against human MCF7 cells assessed as cell viability at 33.3 uM after 72 hrs by cell titer glo assay. The format is functional. The following applies: MCF7, 72 h, read-out: Activity. In a few lines:
as §1

A short description of data set [5]: Cytotoxicity against human MIAPaCa2 cells assessed as reduction in cell growth after 72 hrs by cell titer glo assay. The format is functional, cell-based. The following applies: MIA PaCa-2, 72 h.
Data set [6] deals with MDA-MB-231. The data set is described as follows: Cytotoxicity against human MDA-MB-231 cells assessed as reduction in cell growth after 72 hrs by cell titer glo assay. The following applies: MDA-MB-231, 72 h. The format is functional, cell-based. In a few lines:
(§2)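 IC50, the concentration giving 50% inhibition of cell growth, was read from plots of inhibition against concentration. Values were calculated from three independent experiments.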

In the next data set the test system is MCF10. The data set is described as follows: Cytotoxicity against human MCF10 cells assessed as reduction in cell growth after 72 hrs by cell titer glo assay. The note with it: MCF10, 72 h. The format is cell-based. In a few lines: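 Non-tumour mammary epithelial cells exposed to an 8-point series (33.3, 11.1, 3.7, 1.23, 0.41, 0.137, 0.0457, 0.0152 μM). IC50 is the concentration giving 50% growth inhibition, read from the plot of inhibition against concentration and calculated from three independent experiments.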

The subject of data set [7] is MCF7. The data set is described as follows: Cytotoxicity against human MCF7 cells assessed as reduction in cell growth after 72 hrs by cell titer glo assay. The format is functional, cell-based. The following applies: MCF7, 72 h. In short, it runs like this: as §2
A short description of data set [8]: Cytotoxicity against human MIAPaCa2 cells assessed as cell viability at 33.3 uM after 72 hrs by cell titer glo assay. The format is functional. The note with it: MIA PaCa-2, 72 h, read-out: Activity. In a few lines: as §1
Data set [9] deals with HeLa. The data set is described as follows: Cytotoxicity against human HeLa cells assessed as cell viability at 33.3 uM after 72 hrs by cell titer glo assay. The format is functional. The note with it: read-out: Activity. In short, it runs like this: as §1

In general, IC50 refers to the midpoint of a concentration-inhibition curve. For the compound `COc1cccc(/C=C/CC(O)c2cc(O)c3c(c2O)C(=O)c2ccccc2C3=O)c1` (stereo unspecified), the viability at 72 h, 33.3 µM in [1] is more than 50%. Besides, the viability at 33.3 µM with MDA-MB-231 [2] and in the data set on MCF7 [4] was more than 50% in each case. In addition, the figures for the IC50 (with HeLa [3]; in data set [5]) were 28 µM and 27.1 µM, respectively.

Take `O=C1c2ccccc2C(=O)c2c(O)c(C(O)C/C=C/c3ccccc3F)cc(O)c21` (stereo unspecified): the viability at 72 h, 33.3 µM in data set [1] was more than 50%. Besides, the results for the IC50 (in the data set on MDA-MB-231 [6]; in the data set on HeLa [3]; in data set [5]) were 29.2 µM, 28.7 µM and 27.3 µM, respectively. For the same compound, the viability at 33.3 µM in the data set with MCF7 [4] was more than 50%.

For `COc1cccc2c1C(=O)c1c(O)c3c(c(O)c1C2=O)C[C@@](O)(C(=O)CO)C[C@@H]3O[C@H]1C[C@H](N)[C@H](O)[C@H](C)O1` [DOXORUBICIN], the IC50 in the data set with MDA-MB-231 [6] and in the data set on MCF10 was 0.16 µM each time.

Regarding `O=C1c2ccccc2C(=O)c2c(O)c(C(O)C/C=C/c3ccccc3Cl)cc(O)c21` (stereo unspecified), the IC50 with MCF7 [7] was determined as 31.5 µM; in the data set with HeLa [3] it was 27.2 µM. Moreover, in data set [1], the viability at 72 h, 33.3 µM was more than 50%. Also, the viability at 33.3 µM in data set [8] was more than 50%.

In the case of `O=C1c2ccccc2C(=O)c2c(O)c(C(O)C/C=C/c3ccccc3)cc(O)c21` (stereo unspecified), in data set [1], the viability at 72 h, 33.3 µM is more than 50%. Moreover, the viability at 33.3 µM (in [8]; in the data set on MDA-MB-231 [2]; in the data set with MCF7 [4]) was more than 50% in each case. In addition, the IC50 in the data set with HeLa [3] came to 18.6 µM.

As for `O=C1c2ccccc2C(=O)c2c(O)c(C(O)C/C=C/c3ccccc3Br)cc(O)c21` (stereo unspecified), the IC50 in the data set with MCF7 [7] is 31.1 µM; in the data set on MDA-MB-231 [6], 30.7 µM; in the data set on HeLa [3], 25.6 µM; in data set [5], 27.1 µM. Besides, in data set [1], the viability at 72 h, 33.3 µM was more than 50%.

For `CC(C)=CC[C@@H](O)C1=CC(=O)c2c(O)ccc(O)c2C1=O` [SHIKONIN], the IC50 with MCF7 [7] is 5.49 µM; in the data set on MDA-MB-231 [6], 3.94 µM; with HeLa [3] it was 6.42 µM; in the data set on MCF10, 4.56 µM; in data set [5], 0.04 µM.

As for `O=C1c2ccccc2C(=O)c2c(O)c(C(O)C/C=C/c3ccc(F)cc3)cc(O)c21` (stereo unspecified), the IC50 in the data set with MCF7 [7] worked out at 28.5 µM; in the data set on MDA-MB-231 [6] it was 28 µM; in the data set with HeLa [3], 32.9 µM; in data set [5] it was 23.2 µM. Further, the viability at 72 h, 33.3 µM in [1] is more than 50%.

With `Cc1cccc(/C=C/CC(O)c2cc(O)c3c(c2O)C(=O)c2ccccc2C3=O)c1` (stereo unspecified), the figures for the IC50 (in the data set with MCF7 [7]; with HeLa [3]; in data set [5]) were 32.8 µM, 27.2 µM and 28.5 µM, respectively. In addition, the viability at 72 h, 33.3 µM in data set [1] was more than 50%. For the same compound, the viability at 33.3 µM in the data set on MDA-MB-231 [2] was more than 50%.

For the compound `COc1ccccc1/C=C/CC(O)c1cc(O)c2c(c1O)C(=O)c1ccccc1C2=O` (stereo unspecified), the viability at 72 h, 33.3 µM in data set [1] was more than 50%. Besides, the viability at 33.3 µM (in data set [8]; in the data set with MDA-MB-231 [2]; in the data set on MCF7 [4]) was more than 50% in each case. For the same compound, in the data set with HeLa [3], the IC50 worked out at 29 µM.

Consider `O=C1C2=C(C(=O)c3ccccc31)C(O)C1=C(O)CC(c3ccccc3)C1=C2O` (stereo unspecified), for which the viability at 72 h, 33.3 µM in [1] is more than 50%. Moreover, the 50% inhibitory concentration (IC50) was found to be 28.8 µM in the data set with MDA-MB-231 [6], 29.2 µM in the data set on HeLa [3] and 27.7 µM in data set [5]. The viability at 33.3 µM in the data set on MCF7 [4] was more than 50%.

With `COc1ccc(/C=C/CC(O)c2cc(O)c3c(c2O)C(=O)c2ccccc2C3=O)cc1` (stereo unspecified), the IC50 with MCF7 [7] turned out to be 32.8 µM; in the data set with MDA-MB-231 [6] it was 26.9 µM; in the data set on HeLa [3], 24.1 µM; in data set [5] it was 26.3 µM. Also, the viability at 72 h, 33.3 µM in [1] is more than 50%.

Regarding `O=C1c2ccccc2C(=O)c2c(O)c(C(O)C/C=C/c3cccc(Cl)c3)cc(O)c21` (stereo unspecified), the IC50 in the data set with MCF7 [7] was 32.2 µM; with MDA-MB-231 [6], 31.2 µM; in the data set with HeLa [3], 25.8 µM; in [5] it was 26.4 µM. Moreover, the viability at 72 h, 33.3 µM in data set [1] is more than 50%.

`Cc1ccccc1/C=C/CC(O)c1cc(O)c2c(c1O)C(=O)c1ccccc1C2=O` (stereo unspecified): the IC50 in the data set with MCF7 [7] is 32.8 µM; in the data set with HeLa [3], 28.3 µM; in data set [5], 26.1 µM. For the same compound, the viability at 72 h, 33.3 µM in data set [1] was more than 50%. In addition, the viability at 33.3 µM in the data set on MDA-MB-231 [2] is more than 50%.

Regarding `O=C1c2ccccc2C(=O)c2c(O)c(C(O)C/C=C/c3cccc(F)c3)cc(O)c21` (stereo unspecified), the IC50 with MCF7 [7] is 32.1 µM; with MDA-MB-231 [6], 26.5 µM; with HeLa [3], 25.2 µM; in data set [5], 26.3 µM. The viability at 72 h, 33.3 µM in data set [1] was more than 50%.

As to `O=C1c2ccccc2C(=O)c2c(O)c(C(O)C/C=C/c3ccc(Cl)cc3)cc(O)c21` (stereo unspecified), the IC50 with MCF7 [7] is 32.3 µM; with MDA-MB-231 [6], 28.5 µM; in the data set with HeLa [3] it was 27.4 µM; in [5] it was 27.4 µM. In addition, the viability at 72 h, 33.3 µM in data set [1] is more than 50%.

`O=C1c2ccccc2C(=O)c2c(O)c(C(O)C/C=C/c3cccc(Br)c3)cc(O)c21` (stereo unspecified): the IC50 with MCF7 [7] is 31.7 µM; in the data set on HeLa [3] it was 29.1 µM; in data set [5], 27.6 µM. In addition, the viability at 72 h, 33.3 µM in data set [1] was more than 50%. Moreover, the viability at 33.3 µM in the data set with MDA-MB-231 [2] is more than 50%.

As for `O=C1c2ccccc2C(=O)c2c(O)c(C(O)C/C=C/c3ccc(Br)cc3)cc(O)c21` (stereo unspecified), the viability at 72 h, 33.3 µM in [1] was more than 50%. In addition, the viability at 33.3 µM (in [8]; with HeLa [9]; with MDA-MB-231 [2]; with MCF7 [4]) was more than 50% throughout.

For the compound `Cc1ccc(/C=C/CC(O)c2cc(O)c3c(c2O)C(=O)c2ccccc2C3=O)cc1` (stereo unspecified), the viability at 72 h, 33.3 µM in data set [1] is more than 50%. For the same compound, the viability at 33.3 µM (in data set [8]; in the data set with MDA-MB-231 [2]; with MCF7 [4]) was more than 50% in each case. The half-maximal inhibitory concentration (IC50) in the data set on HeLa [3] was 29 µM.

The values above are taken from ChEMBL document CHEMBL3797090, “One-pot synthesis of 1,4-dihydroxy-2-((E)-1-hydroxy-4-phenylbut-3-enyl)anthracene-9,10-diones as novel shikonin analogs and evaluation of their antiproliferative activities” (Bioorg Med Chem Lett, 2016).
